Tests used:
[1] = system: A-431; assay: cells; assay type: functional, cell-based; conditions: Homo sapiens, A-431, 48 h
[2] = Intrinsic clearance in human liver microsomes assessed per mg protein at 1 uM in presence of NADPH after 0.5 to 30 mins by LC/MS/MS method; assay type: ADME; conditions: read-out: CLH
[3] = Intrinsic clearance in rat liver microsomes assessed per mg protein at 1 uM in presence of NADPH after 0.5 to 30 mins by LC/MS/MS method; assay type: ADME; conditions: read-out: CLH
[4] = Intrinsic clearance in mouse liver microsomes assessed per mg protein at 1 uM in presence of NADPH after 0.5 to 30 mins by LC/MS/MS method; assay type: ADME; conditions: read-out: CLH
[5] = Intrinsic clearance in dog liver microsomes assessed per mg protein at 1 uM in presence of NADPH after 0.5 to 30 mins by LC/MS/MS method; assay type: ADME, Canis lupus familiaris; conditions: read-out: CLH
[6] = Intrinsic clearance in monkey liver microsomes assessed per mg protein at 1 uM in presence of NADPH after 0.5 to 30 mins by LC/MS/MS method; assay type: ADME, Macaca mulatta; conditions: rhesus monkey, read-out: CLH
[7] = target: Cytochrome P450 3A4 (Homo sapiens, UniProt P08684); assay: Inhibition of CYP3A4 in human hepatic microsomes after 20 mins by LC/MS/MS method; assay type: ADME, Liver
[8] = target: Cytochrome P450 2D6 (Homo sapiens, UniProt P10635); assay: Inhibition of CYP2D6 in human hepatic microsomes after 20 mins by LC/MS/MS method; assay type: ADME, Liver
[9] = target: Cytochrome P450 2C9 (Homo sapiens, UniProt P11712); assay: Inhibition of CYP2C9 in human hepatic microsomes after 20 mins by LC/MS/MS method; assay type: ADME, Liver
[10] = target: T1, Cytochrome P450 1A2 (Homo sapiens, UniProt P05177); assay: Inhibition of CYP1A2 in human hepatic microsomes after 20 mins by LC/MS/MS method; assay type: ADME, Liver
T1 sequence (P05177 whole entry): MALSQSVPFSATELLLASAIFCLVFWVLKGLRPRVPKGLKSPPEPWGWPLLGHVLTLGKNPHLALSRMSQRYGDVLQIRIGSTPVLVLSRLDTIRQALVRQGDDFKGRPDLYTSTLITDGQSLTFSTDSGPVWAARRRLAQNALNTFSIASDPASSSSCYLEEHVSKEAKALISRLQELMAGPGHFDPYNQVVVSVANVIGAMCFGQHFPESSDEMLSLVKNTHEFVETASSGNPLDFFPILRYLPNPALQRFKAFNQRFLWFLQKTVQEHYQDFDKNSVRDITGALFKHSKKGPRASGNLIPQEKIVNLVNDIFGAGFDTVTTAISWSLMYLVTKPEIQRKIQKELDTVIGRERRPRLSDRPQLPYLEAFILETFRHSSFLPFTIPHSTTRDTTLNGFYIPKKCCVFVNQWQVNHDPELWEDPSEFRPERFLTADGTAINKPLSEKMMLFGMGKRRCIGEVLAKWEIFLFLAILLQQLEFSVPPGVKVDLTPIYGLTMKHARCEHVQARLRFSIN

[11] = target: Cytochrome P450 2C19 (Homo sapiens, UniProt P33261); assay: Inhibition of CYP2C19 in human hepatic microsomes after 20 mins by LC/MS/MS method; assay type: ADME, Liver
[12] = (§1) AUC (0 to infinity) in BALB/c mouse at 5 mg/kg, po after 24 hrs by LC/MS/MS method; assay type: ADME, organism-based, Plasma; design: time infinity, dose 5 mg/kg, route oral; conditions: BALB/c, plasma
[13] = Cmax in BALB/c mouse at 5 mg/kg, po after 24 hrs by LC/MS/MS method; assay type: ADME, organism-based; design: dose 5 mg/kg, route oral; conditions: in vivo
[14] = (§2) Apparent clearance in BALB/c mouse at 5 mg/kg, po after 24 hrs by LC/MS/MS method; assay type: ADME, organism-based; design: dose 5 mg/kg, route oral; conditions: BALB/c, in vivo, read-out: CL(app)
[15] = system: Mus musculus; assay: Apparent volume of distribution in BALB/c mouse at 5 mg/kg, po after 24 hrs by LC/MS/MS method; assay type: ADME, organism-based; design: dose 5 mg/kg, route oral; conditions: in vivo
[16] = Oral bioavailability in BALB/c mouse at 5 mg/kg after 24 hrs by LC/MS/MS method; assay type: ADME, organism-based; conditions: in vivo
[17] = Ratio of drug level in lung to plasma in BALB/c mouse at 30 mg/kg, po after 6 hrs by LC/MS/MS method; assay type: ADME, organism-based; design: dose 30 mg/kg, route oral
How it was run: (§3)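 BALB/c mice received a single oral dose of 30 mg/kg. Drug concentrations in lung, brain and plasma were measured at multiple time points over 6 h. Mean tissue levels are expressed as a lung/plasma/brain ratio, with plasma set to 1.0.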

[18] = Ratio of drug level in brain to plasma in BALB/c mouse at 30 mg/kg, po after 6 hrs by LC/MS/MS method; assay type: ADME, organism-based; design: dose 30 mg/kg, route oral; conditions: read-out: BPR
How it was run: as §3

[19] = target: T2, hERG (KCNH2) (Homo sapiens, UniProt Q12809); assay: Inhibition of human ERG assessed as reduction in channel currents at 1 uM
[20] = target: T2, hERG (KCNH2); assay: Inhibition of human ERG assessed as reduction in channel currents at 10 uM
[21] = system: NCI-H1975; assay: Antitumor activity against human NCI-H1975 cells xenografted in nude mouse assessed as reduction in tumor growth at 30 mg/kg/day, ig relative to untreated control; assay type: functional; conditions: route intragastric
[22] = target: T2, hERG (KCNH2); assay: Inhibition of human ERG assessed as reduction in channel currents at 0.1 uM
[23] = system: NCI-H1975; assay: cells; assay type: functional, cell-based; conditions: Homo sapiens, NCI-H1975, 48 h
[24] = target: Epidermal growth factor receptor (Homo sapiens, UniProt P00533, T790M); assay type: protein assay
[25] = target: Receptor tyrosine-protein kinase erbB-2 (Homo sapiens, UniProt P04626); assay: Inhibition of wild type HER2 (unknown origin) incubated for 5 mins by HTRF assay
[26] = (§4) AUC (0 to infinity) in BALB/c mouse at 10 mg/kg, po after 24 hrs by LC/MS/MS method; assay type: ADME, organism-based, Plasma; design: dose 10 mg/kg, route oral, time infinity; conditions: BALB/c, plasma
[27] = Cmax in BALB/c mouse at 10 mg/kg, po after 24 hrs by LC/MS/MS method; assay type: ADME, organism-based; design: dose 10 mg/kg, route oral; conditions: in vivo
[28] = (§5) Apparent clearance in BALB/c mouse at 10 mg/kg, po after 24 hrs by LC/MS/MS method; assay type: ADME, organism-based; design: dose 10 mg/kg, route oral; conditions: BALB/c, in vivo, read-out: CL(app)
[29] = system: Mus musculus; assay: Apparent volume of distribution in BALB/c mouse at 10 mg/kg, po after 24 hrs by LC/MS/MS method; assay type: ADME, organism-based; design: dose 10 mg/kg, route oral; conditions: in vivo
[30] = Oral bioavailability in BALB/c mouse at 10 mg/kg after 24 hrs by LC/MS/MS method; assay type: ADME, organism-based; conditions: in vivo
[31] = system: SW-620; assay: Growth inhibition of human SW620 cells at 5 uM; assay type: functional; conditions: read-out: GI
[32] = system: NCI-H1975; assay: Antitumor activity against human NCI-H1975 cells xenografted in nude mouse assessed as reduction in tumor growth at 15 mg/kg/day, ig relative to untreated control; assay type: functional; conditions: route intragastric
[33] = system: NCI-H1975; assay: Antitumor activity against human NCI-H1975 cells xenografted in nude mouse assessed as reduction in tumor growth at 60 mg/kg/day, ig relative to untreated control; assay type: functional; conditions: route intragastric
[34] = system: NCI-H1975; assay: Antitumor activity against human NCI-H1975 cells xenografted in nude mouse assessed as reduction in tumor growth at 15 to 60 mg/kg/day, ig relative to untreated control; assay type: functional, organism-based
[35] = system: NCI-H1975; assay: Toxicity in human NCI-H1975 cells xenografted nude mouse assessed as induction of mortality at 30 mg/kg/day, ig; assay type: organism-based; design: route intragastric; conditions: in vivo, po
How it was run: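 H1975 NSCLC xenografts set up by subcutaneous inoculation of 3.0 × 10⁷ cells into nude mice. Dosing began at mean tumour size 50−150 mm³. Randomised mice received compound by ig gavage […] for 9 days. Vehicle control was 0.5% CMC-Na + 0.4% Tween80 at 10 mL/kg. Mortality and body weight were monitored during treatment.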

[36] = system: Mus musculus; assay: as §1; assay type: ADME, organism-based, Plasma; design: time infinity, dose 5 mg/kg, route oral; conditions: in vivo, 24 h
[37] = system: Mus musculus; assay: as §2; assay type: ADME, organism-based; design: dose 5 mg/kg, route oral; conditions: in vivo, 24 h
[38] = system: Mus musculus; assay: as §4; assay type: ADME, organism-based, Plasma; design: dose 10 mg/kg, route oral, time infinity; conditions: in vivo, 24 h
[39] = system: Mus musculus; assay: as §5; assay type: ADME, organism-based; design: dose 10 mg/kg, route oral; conditions: in vivo, 24 h

T2 sequence (Q12809 whole entry): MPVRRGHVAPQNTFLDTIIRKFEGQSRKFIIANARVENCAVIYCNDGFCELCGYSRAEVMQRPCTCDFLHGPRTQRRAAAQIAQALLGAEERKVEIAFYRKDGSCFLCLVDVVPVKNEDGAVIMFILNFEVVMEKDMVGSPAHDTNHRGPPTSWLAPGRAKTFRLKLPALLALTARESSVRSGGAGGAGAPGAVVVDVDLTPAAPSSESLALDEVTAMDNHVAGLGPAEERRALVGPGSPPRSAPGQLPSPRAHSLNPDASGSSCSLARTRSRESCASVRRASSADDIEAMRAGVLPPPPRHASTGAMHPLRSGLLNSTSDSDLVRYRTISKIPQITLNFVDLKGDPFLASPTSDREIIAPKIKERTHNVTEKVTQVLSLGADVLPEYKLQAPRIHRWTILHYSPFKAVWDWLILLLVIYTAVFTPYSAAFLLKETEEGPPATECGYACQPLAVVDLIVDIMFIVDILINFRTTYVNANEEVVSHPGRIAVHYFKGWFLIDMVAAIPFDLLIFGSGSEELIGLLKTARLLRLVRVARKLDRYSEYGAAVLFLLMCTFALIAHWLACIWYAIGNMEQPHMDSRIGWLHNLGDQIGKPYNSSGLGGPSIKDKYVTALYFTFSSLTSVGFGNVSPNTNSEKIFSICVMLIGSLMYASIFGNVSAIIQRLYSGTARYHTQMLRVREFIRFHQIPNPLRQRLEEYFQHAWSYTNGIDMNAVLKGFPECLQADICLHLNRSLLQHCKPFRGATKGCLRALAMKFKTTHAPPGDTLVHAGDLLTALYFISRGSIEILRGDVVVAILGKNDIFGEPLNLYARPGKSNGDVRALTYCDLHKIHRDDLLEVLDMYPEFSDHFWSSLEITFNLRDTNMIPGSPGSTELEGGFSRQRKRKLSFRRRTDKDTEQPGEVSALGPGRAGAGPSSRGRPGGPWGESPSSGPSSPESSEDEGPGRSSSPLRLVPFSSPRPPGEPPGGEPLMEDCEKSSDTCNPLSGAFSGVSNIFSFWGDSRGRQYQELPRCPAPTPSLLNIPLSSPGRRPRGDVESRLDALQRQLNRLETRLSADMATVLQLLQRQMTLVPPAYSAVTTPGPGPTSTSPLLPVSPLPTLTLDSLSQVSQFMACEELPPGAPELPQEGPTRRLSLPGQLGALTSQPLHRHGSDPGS
Sequence of Cytochrome P450 2C19 (P33261 whole entry): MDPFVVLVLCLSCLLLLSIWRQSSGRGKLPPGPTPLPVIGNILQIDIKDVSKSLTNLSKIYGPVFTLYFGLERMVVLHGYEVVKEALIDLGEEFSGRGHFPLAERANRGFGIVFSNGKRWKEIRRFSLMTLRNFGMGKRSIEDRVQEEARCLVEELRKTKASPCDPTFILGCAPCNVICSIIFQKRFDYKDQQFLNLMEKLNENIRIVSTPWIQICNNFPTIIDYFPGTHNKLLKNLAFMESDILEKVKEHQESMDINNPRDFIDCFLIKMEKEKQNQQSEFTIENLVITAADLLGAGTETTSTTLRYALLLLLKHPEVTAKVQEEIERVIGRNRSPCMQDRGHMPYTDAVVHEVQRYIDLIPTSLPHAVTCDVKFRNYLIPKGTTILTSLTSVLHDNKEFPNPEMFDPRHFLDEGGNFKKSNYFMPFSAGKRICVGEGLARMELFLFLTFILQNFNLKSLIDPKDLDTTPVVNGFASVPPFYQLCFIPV
Sequence of Cytochrome P450 2C9 (P11712 whole entry): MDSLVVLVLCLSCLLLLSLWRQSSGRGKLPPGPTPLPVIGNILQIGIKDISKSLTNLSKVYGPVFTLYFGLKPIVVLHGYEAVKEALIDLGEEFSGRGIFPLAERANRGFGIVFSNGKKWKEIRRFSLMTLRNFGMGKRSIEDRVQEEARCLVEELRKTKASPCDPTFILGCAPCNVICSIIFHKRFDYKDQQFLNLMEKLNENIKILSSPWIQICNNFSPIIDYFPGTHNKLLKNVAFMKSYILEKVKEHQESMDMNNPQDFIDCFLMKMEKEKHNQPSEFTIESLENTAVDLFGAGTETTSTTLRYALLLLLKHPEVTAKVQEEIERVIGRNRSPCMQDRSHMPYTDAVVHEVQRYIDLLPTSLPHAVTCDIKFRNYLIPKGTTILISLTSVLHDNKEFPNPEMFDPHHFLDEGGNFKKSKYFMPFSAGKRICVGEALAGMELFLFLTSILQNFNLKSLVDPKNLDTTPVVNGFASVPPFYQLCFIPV
Sequence of Cytochrome P450 2D6 (P10635 whole entry): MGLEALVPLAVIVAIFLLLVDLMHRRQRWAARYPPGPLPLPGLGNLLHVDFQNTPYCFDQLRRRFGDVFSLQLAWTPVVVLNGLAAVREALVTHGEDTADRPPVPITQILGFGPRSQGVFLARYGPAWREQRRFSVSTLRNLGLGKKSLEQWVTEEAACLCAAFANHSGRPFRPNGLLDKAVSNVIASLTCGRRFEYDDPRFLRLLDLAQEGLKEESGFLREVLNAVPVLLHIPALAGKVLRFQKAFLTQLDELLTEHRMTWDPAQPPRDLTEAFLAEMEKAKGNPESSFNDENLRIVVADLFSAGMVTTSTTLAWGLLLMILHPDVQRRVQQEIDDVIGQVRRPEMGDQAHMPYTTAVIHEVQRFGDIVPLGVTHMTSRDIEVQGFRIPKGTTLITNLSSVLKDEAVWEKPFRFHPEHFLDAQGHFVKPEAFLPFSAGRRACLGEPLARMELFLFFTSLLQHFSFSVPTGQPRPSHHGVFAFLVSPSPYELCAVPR
Sequence of Cytochrome P450 3A4 (P08684 whole entry): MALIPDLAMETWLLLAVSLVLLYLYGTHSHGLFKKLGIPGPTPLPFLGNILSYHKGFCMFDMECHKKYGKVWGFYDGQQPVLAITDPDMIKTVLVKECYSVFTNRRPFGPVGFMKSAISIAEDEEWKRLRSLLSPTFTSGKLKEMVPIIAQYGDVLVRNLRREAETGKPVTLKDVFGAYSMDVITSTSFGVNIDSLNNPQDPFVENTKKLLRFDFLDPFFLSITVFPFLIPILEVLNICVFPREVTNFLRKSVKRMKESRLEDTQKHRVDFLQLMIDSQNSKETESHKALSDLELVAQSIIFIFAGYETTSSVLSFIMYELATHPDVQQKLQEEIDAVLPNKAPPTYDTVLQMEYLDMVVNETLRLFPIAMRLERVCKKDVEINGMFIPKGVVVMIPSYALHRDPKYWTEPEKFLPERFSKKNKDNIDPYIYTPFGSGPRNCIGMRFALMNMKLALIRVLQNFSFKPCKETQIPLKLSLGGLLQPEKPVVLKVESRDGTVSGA
Sequence of Receptor tyrosine-protein kinase erbB-2 (P04626 whole entry): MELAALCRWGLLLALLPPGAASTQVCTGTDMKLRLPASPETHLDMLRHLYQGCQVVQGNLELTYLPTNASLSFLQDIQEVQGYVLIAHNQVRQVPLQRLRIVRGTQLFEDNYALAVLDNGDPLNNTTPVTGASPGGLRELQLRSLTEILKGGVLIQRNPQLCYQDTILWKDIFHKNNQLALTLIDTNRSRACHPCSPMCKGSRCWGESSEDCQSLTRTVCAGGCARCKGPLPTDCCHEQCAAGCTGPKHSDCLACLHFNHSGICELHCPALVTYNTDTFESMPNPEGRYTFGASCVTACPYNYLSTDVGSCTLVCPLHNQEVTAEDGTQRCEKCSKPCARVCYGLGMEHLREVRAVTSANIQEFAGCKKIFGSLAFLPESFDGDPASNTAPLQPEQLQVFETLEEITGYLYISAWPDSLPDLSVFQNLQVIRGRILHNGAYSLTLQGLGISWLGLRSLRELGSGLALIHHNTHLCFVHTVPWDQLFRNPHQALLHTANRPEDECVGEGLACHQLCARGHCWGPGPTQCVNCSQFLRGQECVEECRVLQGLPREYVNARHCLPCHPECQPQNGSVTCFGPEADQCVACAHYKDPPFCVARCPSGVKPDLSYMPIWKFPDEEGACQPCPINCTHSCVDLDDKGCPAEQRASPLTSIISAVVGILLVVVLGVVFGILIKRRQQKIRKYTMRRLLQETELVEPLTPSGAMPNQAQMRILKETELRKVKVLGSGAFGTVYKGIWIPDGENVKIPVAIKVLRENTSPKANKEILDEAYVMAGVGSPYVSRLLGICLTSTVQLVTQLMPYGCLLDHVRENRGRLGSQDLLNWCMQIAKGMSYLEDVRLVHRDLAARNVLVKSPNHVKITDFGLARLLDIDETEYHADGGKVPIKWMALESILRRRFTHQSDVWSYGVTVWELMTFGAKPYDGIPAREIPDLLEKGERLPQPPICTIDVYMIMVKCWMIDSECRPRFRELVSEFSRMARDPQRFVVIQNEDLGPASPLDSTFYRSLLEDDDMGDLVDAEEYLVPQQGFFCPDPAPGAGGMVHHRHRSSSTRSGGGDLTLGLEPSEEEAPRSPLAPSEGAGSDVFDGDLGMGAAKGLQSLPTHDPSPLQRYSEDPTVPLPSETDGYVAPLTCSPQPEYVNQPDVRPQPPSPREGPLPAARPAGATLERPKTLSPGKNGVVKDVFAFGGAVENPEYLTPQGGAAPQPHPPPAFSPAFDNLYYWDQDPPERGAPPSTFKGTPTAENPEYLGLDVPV

Row | Compound | IC50 [1] | microsomal CLint at 1 µM [2] | microsomal CLint at 1 µM [3] | microsomal CLint at 1 µM [4] | microsomal CLint at 1 µM [5] | microsomal CLint at 1 µM [6] | IC50 [7] | IC50 [8] | IC50 [9] | IC50 [10] | IC50 [11] | Cmax [13] | Vz [15] | bioavailability [16] | Kp at 6 h [17] | Kp at 6 h [18] | inhibition at 1 µM [19] | inhibition at 10 µM [20] | T/C [21] | IC50 [23] | further results
1 | COc1cc2ncnc(Nc3ccc(F)c(Cl)c3)c2cc1NC(=O)/C(F)=C/CN1CCCCC1 | 460 nM | 37 µL/min/mg | 11 µL/min/mg | 31 µL/min/mg | 34 µL/min/mg | 102 µL/min/mg | > 10000 nM | > 10000 nM | > 10000 nM | > 10000 nM | > 10000 nM | 830 nM | 7.14 L/kg | 105% | 20 | 2.31 | 0.71% | 11.8% | 67.4% | – | AUC(0-inf) [12]: 5.1 µM·h; CL/F [14]: 40 mL/min/kg
2 | COc1cc(N)c(Cl)cc1C(=O)NC1CCN(CCCOc2ccc(F)cc2)CC1OC (stereo not given) [CISAPRIDE] | – | – | – | – | – | – | – | – | – | – | – | – | – | – | – | – | 92.4% | – | – | – | inhibition at 0.1 µM [22]: 65.5%
3 | CN(C)C/C=C(\F)C(=O)Nc1cc2c(Nc3ccc(F)c(Cl)c3)ncnc2cc1O[C@H]1CCOC1 | 130 nM | 2 µL/min/mg | 14 µL/min/mg | 12 µL/min/mg | 39 µL/min/mg | 31 µL/min/mg | > 10000 nM | > 10000 nM | > 10000 nM | > 10000 nM | > 10000 nM | – | – | – | 25 | 0.79 | 0% | 14.8% | 19.5% | 1240 nM | IC50 [24]: 5.52 nM; IC50 [25]: 149 nM; AUC(0-inf) [26]: 10.4 µM·h; Cmax [27]: 940 nM; CL/F [28]: 30 mL/min/kg; Vz [29]: 9.69 L/kg; bioavailability [30]: 84.7%; inhibition of growth at 5 µM [31]: 11.5%; T/C [32]: 42.5%; T/C [33]: 9.4%; inhibition [34]: Dose-dependent effect; Activity [35]: Non-toxic
4 | COc1cc2ncnc(Nc3ccc(F)c(Cl)c3)c2cc1NC(=O)/C(F)=C\CN1CCCCC1 | – | – | – | – | – | – | – | – | – | – | – | 90 nM | 12.2 L/kg | 16.5% | – | – | – | – | – | 1010 nM | AUC [36]: 14.7 µM·min; CL(app) [37]: 120 mL/min/kg
5 | CN(C)C/C=C/C(=O)Nc1cc2c(Nc3ccc(F)c(Cl)c3)ncnc2cc1O[C@H]1CCOC1 [AFATINIB] | – | 8 µL/min/mg | 12 µL/min/mg | 6 µL/min/mg | 9 µL/min/mg | 24 µL/min/mg | – | – | – | – | – | – | – | – | – | – | – | – | 30.3% | – | AUC [38]: 29.4 µM·min; Cmax [27]: 130 nM; CL(app) [39]: 270 mL/min/kg; Vz [29]: 36.2 L/kg; bioavailability [30]: 37.4%; inhibition of growth at 5 µM [31]: 78%

From ChEMBL document CHEMBL3351667, “A chemical tuned strategy to develop novel irreversible EGFR-TK inhibitors with improved safety and pharmacokinetic profiles” (J Med Chem, 2014)
